For data set [1], the system named is A549 cells. Put plainly: Cellular uptake inhibition by acetazolamide pre-incubation, ICP-MS. It counts as cell-based, Human. The conditions noted are these: A549, complex 5 μM 4 h, acetazolamide 50 μM 2 h pre-incubation.
A short description of data set [2]: Octanol/PBS partition coefficient. It counts as physicochemical. The conditions noted are these: room temperature, PF6- salts. Summed up:
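Partitioning measured between octanol and PBS; PBS replaced water to limit pH effects on log P. Complexes were tested as PF6− salts, whereas the biological assays used chloride salts.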

Data set [3] in a line: Spectroscopic properties and 1O2 quantum yield in MeCN. It counts as physicochemical. The conditions noted are these: for Φ Δ (1O2 quantum yield): irradiation at 450 nm, [Ru(bpy)3]Cl2 as reference.
The test system of data set [4] is RPE-1 cells. Put plainly: Dark cytotoxicity, resazurin assay, non-cancerous RPE-1. It counts as cell-based. The conditions noted are these: read-out: Cytotoxicity IC50 Dark, RPE-1, normoxia (20%). Background: The colour change of resazurin is a common sign of viable cells or microbes.
Data set [5] can be described thus: Solubility in water. It counts as physicochemical.
Data set [6] has as its system A549 cells. Nature of the data set: Cellular fraction. The conditions noted are these: A549, 24 h co-incubation, nuclei/cytoplasm isolated, ICP-MS. It counts as cell-based, Human. The method in brief: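 Test complexes were incubated with A549 cells for 24 h. Nuclei and cytoplasm were then isolated, and each fraction was analysed by ICP-MS for Ru or Os content to give the distribution between compartments. Experiments were done in triplicate.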

Data set [7] concerns A549 cells. Nature of the data set: Cellular uptake by ICP-MS. It counts as cell-based, Human. The conditions noted are these: A549, 5 μM, 4 h. The method in brief:
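Test Os(II) complexes were added at 5 μM to A549 cells for 4 h under normoxic or hypoxic conditions. Uptake was quantified by ICP-MS from the cellular Ru/Os concentration. Experiments were done in triplicate.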

The results in this text go back to PMC10619633 (Chemical Science, 2023).

For “[Ru(Bphen)2(bpy-(NH CH 2CH2NH2)2-L2)]2+(2 P F 6-).(L= N4-Succinoylsulfanilamide) [complex 6]”, in data set [1], the “impact of acetazolamide pre-incubation on cellular uptake” value (shortened to “impact of acetazolamide pre-incubation”) was “notably reduced”. Besides, in data set [2], the “log P (octanol/PBS partition coefficient)” value is listed as “greater than 1”. Besides, in data set [3], the “Φ em (luminescence quantum yield)” value came out at 2%, the “λ em (emission maximum)” value is 675 nm, the “τ (fluorescence lifetime)” value is reported as 117 ns and the “Φ Δ (1O2 quantum yield)” value was found to be 77%. The IC50 in data set [4] was over 100 µM. Further, the solubility in water result in data set [5] is on record as “good solubility in water”. For the same compound, the “fraction localized within the cytoplasm” value in data set [6] was “over 80%”.
Regarding “[Os(Bphen)2(bpy-(NHCH2CH2NH2)2-L2)]2+(2PF6-).(L= N4-Succinoylsulfanilamide) [complex 12]”, the “impact of acetazolamide pre-incubation” value in data set [1] is listed as “notably reduced”. For the same compound, in data set [2], the “log P (octanol/PBS partition coefficient)” value is “greater than 1”. The “Φ em (luminescence quantum yield)” value in data set [3] was determined as 0%. Moreover, the half-inhibitory concentration (IC50) in data set [4] is over 100 µM. For the same compound, the solubility in water entry in data set [5] is on record as “good solubility in water”. Moreover, in data set [6], the “fraction localized within the cytoplasm” value was “over 80%”. In addition, the “cellular uptake under hypoxic compared to normoxic conditions” value in data set [7] turned out to be 1.3 times.
“[Os(Bphen)2(bpy-(NHCH2CH2NH2)2-L)]2+(2PF6-).(L= N4-Succinoylsulfanilamide) [complex 11]”: in data set [1], the “impact of acetazolamide pre-incubation” value is on record as “notably reduced”. In data set [2], the “log P (octanol/PBS partition coefficient)” value is “greater than 1”. Also, the “Φ em (luminescence quantum yield)” value in data set [3] is 0%. Besides, the concentration for half-maximal inhibition (IC50) in data set [4] is over 100 µM. The solubility in water entry in data set [5] was “good solubility in water”.
“[Ru(Bphen)2(bpy-(NH 2)2)]2+(2PF6-) [complex 3]”: in data set [1], the “impact of acetazolamide pre-incubation” value was “negligible”. Further, the half-maximal inhibitory concentration (IC50) in data set [4] was over 100 µM.
For the compound “[Ru(Bphen)2(bpy-(NH CH 2CH2NH2)2-L)]2+(2PF6-).(L= N4-Succinoylsulfanilamide) [complex 5]”, the “impact of acetazolamide pre-incubation” value in data set [1] is “notably reduced”. In data set [3], the “Φ em (luminescence quantum yield)” value worked out at 2%, the “λ em (emission maximum)” value came out at 674 nm, the “τ (fluorescence lifetime)” value was 122 ns and the “Φ Δ (1O2 quantum yield)” value amounted to 77%. In addition, in data set [4], the IC50 is over 100 µM. The solubility in water entry in data set [5] is “good solubility in water”.
In the case of `[Cl][Ru][Cl].c1ccc(-c2ccccn2)nc1.c1ccc(-c2ccccn2)nc1.c1ccc(-c2ccccn2)nc1` [Ru(bpy)3, [Ru(bpy)3]Cl2, reference compound], in data set [3], the “Φ em (luminescence quantum yield)” value was 8%, the “λ em (emission maximum)” value is reported as 608 nm, the “τ (fluorescence lifetime)” value is given as 159 ns and the “Φ Δ (1O2 quantum yield)” value stood at 77%.
With “[Os(Bphen)2(bpy-(NH2)2)]2+(2PF6-) [complex 9]”, the “impact of acetazolamide pre-incubation” value in data set [1] is listed as “negligible”. Also, in data set [4], the IC50 was over 30 µM. Moreover, the “cellular uptake under hypoxic compared to normoxic conditions” value in data set [7] is listed as “notably reduced cellular uptake under hypoxic conditions”.

One may read the IC50 as the concentration that inhibits the measured activity by half.
